Results as given in ChEMBL document CHEMBL4270642, “Boronic ester-linked macrocyclic lipopeptides as serine protease inhibitors targeting Escherichia coli type I signal peptidase” (Eur J Med Chem, 2018).
Values after ≈ are worked out from the molar mass of the structure shown.

Experiments:
[1] = molecular target: Signal peptidase I (Escherichia coli K-12) (UniProt P00803); test: Inhibition of Escherichia coli type 1 signal peptidase lepB assessed as residual activity at 10 uM preincubated for 10 mins followed by Dabcyl-VGGTATAYGAFSRPGLE-(EDANS)-OH substrate addition measured after 2 hrs by FRET based assay (reference value: 100%)
Chain of Signal peptidase I (Escherichia coli K-12) (P00803 whole entry): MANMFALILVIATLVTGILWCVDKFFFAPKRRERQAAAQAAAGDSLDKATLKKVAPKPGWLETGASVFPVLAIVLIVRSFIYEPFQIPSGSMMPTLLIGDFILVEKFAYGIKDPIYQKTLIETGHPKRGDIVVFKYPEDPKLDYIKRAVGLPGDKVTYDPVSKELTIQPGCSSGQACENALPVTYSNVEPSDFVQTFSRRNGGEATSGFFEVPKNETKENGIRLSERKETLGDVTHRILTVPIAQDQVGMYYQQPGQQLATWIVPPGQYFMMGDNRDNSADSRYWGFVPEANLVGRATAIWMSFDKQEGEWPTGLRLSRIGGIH
How it was run: (§1)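 EcLepB (about 50 nM estimated) preincubated 10 min with compound. Reaction started with Dabcyl/EDANS FRET peptide at 8 µM final (Km 20 µM). Fluorescence followed continuously at 535 nm, 22 °C, for 2 h. Cleavage rates plotted against inhibitor concentration; IC50 from non-linear regression of sigmoidal dose-response curves.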

[2] = molecular target: Signal peptidase I (Escherichia coli K-12) (UniProt P00803); test: Inhibition of Escherichia coli type 1 signal peptidase lepB assessed as residual activity at 0.0098 uM preincubated for 10 mins followed by Dabcyl-VGGTATAYGAFSRPGLE-(EDANS)-OH substrate addition measured after 2 hrs by FRET based assay (reference value: 100%); how it was run: as §1
[3] = molecular target: Signal peptidase I (Escherichia coli K-12) (UniProt P00803); test: Inhibition of Escherichia coli type 1 signal peptidase lepB assessed as residual activity at 0.625 uM preincubated for 10 mins followed by Dabcyl-VGGTATAYGAFSRPGLE-(EDANS)-OH substrate addition measured after 2 hrs by FRET based assay (reference value: 100%); how it was run: as §1
[4] = molecular target: Signal peptidase I (Escherichia coli K-12) (UniProt P00803); test: Inhibition of Escherichia coli type 1 signal peptidase lepB assessed as residual activity at 0.3125 uM preincubated for 10 mins followed by Dabcyl-VGGTATAYGAFSRPGLE-(EDANS)-OH substrate addition measured after 2 hrs by FRET based assay (reference value: 100%); how it was run: as §1
[5] = molecular target: Signal peptidase I (Escherichia coli K-12) (UniProt P00803); test: Inhibition of Escherichia coli type 1 signal peptidase lepB assessed as residual activity at 5 uM preincubated for 10 mins followed by Dabcyl-VGGTATAYGAFSRPGLE-(EDANS)-OH substrate addition measured after 2 hrs by FRET based assay (reference value: 100%); how it was run: as §1
[6] = molecular target: Signal peptidase I (Escherichia coli K-12) (UniProt P00803); test: Inhibition of Escherichia coli type 1 signal peptidase lepB assessed as residual activity at 2.5 uM preincubated for 10 mins followed by Dabcyl-VGGTATAYGAFSRPGLE-(EDANS)-OH substrate addition measured after 2 hrs by FRET based assay (reference value: 100%); how it was run: as §1
[7] = system: HepG2; test: Cytotoxicity against human HepG2 cells after 72 hrs by FMSA; type: cell-based; settings: HepG2, 72 h
How it was run: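 HepG2 (ATCC) grown in EMEM with 10% FBS, pen/strep, 2 mM L-glutamine, used up to 20 passages. Seeded at 1000 cells/well, cultured overnight, then dosed acoustically from DMSO stocks. Eight two-fold dilutions in duplicate from top 64 or 32 µM; 72 h at 37 °C, 5% CO2. Fluorescein diacetate hydrolysis read at ex 485/em 530 nm; IC50 by non-linear regression.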

[8] = system: Escherichia coli; test: Antibacterial activity against Escherichia coli D22 CGSG 5163 harboring Ips mutant after 16 to 20 hrs by broth microdilution method; type: functional
How it was run: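 Broth microdilution in cation-adjusted Mueller-Hinton II broth, following EUCAST and CLSI guidelines. Two-fold series at final concentrations 64 down to 0.25 µg/mL, with medium-only and growth controls. Inoculum from fresh colonies (18-24 h, 35 °C ± 2 °C) adjusted to 0.5 McFarland, final ≈5 × 10^5 CFU/mL. Plates incubated unshaken 16-20 h at 35 °C ± 2 °C. MIC read visually as complete inhibition of growth.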

[9] = system: Staphylococcus aureus; test: Antibacterial activity against Staphylococcus aureus ATCC 29213 after 16 to 20 hrs by broth microdilution method; type: functional
How it was run: (§2)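 Broth microdilution in cation-adjusted Mueller-Hinton II per EUCAST/CLSI; two-fold compound series 64 down to 0.25 µg/mL final. Inoculum from fresh colonies (non-selective agar, 18-24 h, 35 ± 2 °C), adjusted to 0.5 McFarland, diluted to about 5 × 10^5 CFU/mL final. Static incubation 16-20 h at 35 ± 2 °C; MIC read visually as complete growth inhibition against medium-only wells.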

[10] = system: Acinetobacter baumannii; test: Antibacterial activity against Acinetobacter baumannii ATCC 19606 after 16 to 20 hrs by broth microdilution method; type: functional; settings: ATCC 19606 = CIP 70.34 = JCM 6841; how it was run: as §2
[11] = system: Escherichia coli; test: Antibacterial activity against Escherichia coli ATCC 25922 after 16 to 20 hrs by broth microdilution method; type: functional; how it was run: as §2
[12] = molecular target: Signal peptidase I (Escherichia coli K-12) (UniProt P00803); test: Inhibition of Escherichia coli type 1 signal peptidase lepB assessed as residual activity at 0.0195 uM preincubated for 10 mins followed by Dabcyl-VGGTATAYGAFSRPGLE-(EDANS)-OH substrate addition measured after 2 hrs by FRET based assay (reference value: 100%); how it was run: as §1
[13] = system: Pseudomonas aeruginosa; test: Antibacterial activity against efflux defective Pseudomonas aeruginosa PAO750 after 16 to 20 hrs by broth microdilution method; type: functional; how it was run: as §2
[14] = molecular target: Signal peptidase I (Escherichia coli K-12, UniProt P00803); test: Inhibition of Escherichia coli type 1 signal peptidase lepB preincubated for 10 mins followed by Dabcyl-VGGTATAYGAFSRPGLE-(EDANS)-OH substrate addition measured after 2 hrs by FRET based assay; how it was run: as §1
Chain of Signal peptidase I (P00803 whole entry): as above

[15] = Hemolytic activity in human RBC at 100 uM after 45 mins by spectrophotometric method relative to control; type: ADME, cell-based, Erythrocyte; settings: red blood cells (erythrocytes), read-out: Activity
How it was run: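 Heparinized human blood; red cells washed three times in Tyrode buffer pH 7.4. Compound at 100 µM final with 1% DMSO and 50% RBC, shaken (250 rpm) 45 min at 37 °C. Cells pelleted (1000 × g, 10 min); supernatant haemoglobin at 540 nm. Percent lysis relative to buffer-only and 2% Triton X-100 controls.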

[16] = molecular target: Signal peptidase I (Escherichia coli K-12) (UniProt P00803); test: Inhibition of Escherichia coli type 1 signal peptidase lepB assessed as residual activity at 0.0049 uM preincubated for 10 mins followed by Dabcyl-VGGTATAYGAFSRPGLE-(EDANS)-OH substrate addition measured after 2 hrs by FRET based assay (reference value: 100%); how it was run: as §1
[17] = system: Klebsiella pneumoniae; test: Antibacterial activity against Klebsiella pneumoniae ATCC 13883 after 16 to 20 hrs by broth microdilution method; type: functional; how it was run: as §2
[18] = system: Escherichia coli; test: Antibacterial activity against tolC deficient Escherichia coli CH3130 after 16 to 20 hrs by broth microdilution method; type: functional; how it was run: as §2
[19] = molecular target: Signal peptidase I (Escherichia coli K-12) (UniProt P00803); test: Inhibition of Escherichia coli type 1 signal peptidase lepB assessed as residual activity at 0.0012 uM preincubated for 10 mins followed by Dabcyl-VGGTATAYGAFSRPGLE-(EDANS)-OH substrate addition measured after 2 hrs by FRET based assay (reference value: 100%); how it was run: as §1
[20] = molecular target: Signal peptidase I (Escherichia coli K-12) (UniProt P00803); test: Inhibition of Escherichia coli type 1 signal peptidase lepB assessed as residual activity at 0.0391 uM preincubated for 10 mins followed by Dabcyl-VGGTATAYGAFSRPGLE-(EDANS)-OH substrate addition measured after 2 hrs by FRET based assay (reference value: 100%); how it was run: as §1
[21] = system: Pseudomonas aeruginosa; test: Antibacterial activity against Pseudomonas aeruginosa PAO1 after 16 to 20 hrs by broth microdilution method; type: functional; how it was run: as §2
[22] = molecular target: Signal peptidase I (Escherichia coli K-12) (UniProt P00803); test: Inhibition of Escherichia coli type 1 signal peptidase lepB assessed as residual activity at 1.25 uM preincubated for 10 mins followed by Dabcyl-VGGTATAYGAFSRPGLE-(EDANS)-OH substrate addition measured after 2 hrs by FRET based assay (reference value: 100%); how it was run: as §1
[23] = molecular target: Signal peptidase I (Escherichia coli K-12) (UniProt P00803); test: Inhibition of Escherichia coli type 1 signal peptidase lepB assessed as residual activity at 0.0024 uM preincubated for 10 mins followed by Dabcyl-VGGTATAYGAFSRPGLE-(EDANS)-OH substrate addition measured after 2 hrs by FRET based assay (reference value: 100%); how it was run: as §1
[24] = molecular target: Signal peptidase I (Escherichia coli K-12) (UniProt P00803); test: Inhibition of Escherichia coli type 1 signal peptidase lepB assessed as residual activity at 0.1563 uM preincubated for 10 mins followed by Dabcyl-VGGTATAYGAFSRPGLE-(EDANS)-OH substrate addition measured after 2 hrs by FRET based assay (reference value: 100%); how it was run: as §1
[25] = molecular target: Signal peptidase I (Escherichia coli K-12) (UniProt P00803); test: Inhibition of Escherichia coli type 1 signal peptidase lepB assessed as residual activity at 0.0781 uM preincubated for 10 mins followed by Dabcyl-VGGTATAYGAFSRPGLE-(EDANS)-OH substrate addition measured after 2 hrs by FRET based assay (reference value: 100%); how it was run: as §1

| SMILES | Activity [1] [%] | Activity [2] [%] | Activity [3] [%] | Activity [4] [%] | Activity [5] [%] | Activity [6] [%] | IC50 [7] [nM] | MIC [8] [µg/mL] | MIC [9] [µg/mL] | MIC [10] [µg/mL] | MIC [11] | Activity [12] [%] | MIC [13] [µg/mL] | IC50 [14] [nM] | hemolysis at 0.75 h, 100 µM [15] [%] | Activity [16] [%] | MIC [17] [µg/mL] | MIC [18] [µg/mL] | Activity [19] [%] | Activity [20] [%] | other results |
| --- | --- | --- | --- | --- | --- | --- | --- | --- | --- | --- | --- | --- | --- | --- | --- | --- | --- | --- | --- | --- | --- |
| C[C@@H]1NC(=O)[C@@H](NC(=O)[C@H](C)NC(=O)[C@@H](NC(=O)[C@H](CCCN)NC(=O)c2ccc(-c3ccccc3)cc2)[C@@H](C)O)Cc2cn(nn2)CCO[C@@H]2C[C@@H]3OB1O[C@@H]3C2 | 7.2 | 88.3 | 11.8 | 12 | 9.7 | 9.9 | > 64000 | > 64 | > 64 | > 64 | > 64 µg/mL | 83.8 | > 64 | 72 | 0.2 | 84.9 | > 64 | > 64 | 100 | 68.9 | MIC [21]: > 64 µg/mL; Activity [22]: 10.6%; Activity [23]: 94.6%; Activity [24]: 26.4%; Activity [25]: 48.6% |
| CCCCCCC#Cc1cncc(C(=O)N[C@@H](CCCN)C(=O)N[C@H](C(=O)N[C@@H](C)C(=O)N[C@H]2Cc3cn(nn3)CCO[C@@H]3C[C@@H]4OB(O[C@@H]4C3)[C@H](C)NC2=O)[C@@H](C)O)c1 | -1.2 | 82.7 | 13 | 13.4 | 2.3 | 8.2 | > 64000 | > 64 | 32 (≈ 38.3 µM) | > 64 | > 64 µg/mL | 75.2 | > 64 | 41 | 0.01 | 91 | > 64 | 64 (≈ 76.7 µM) | 106 | 53.7 | MIC [21]: > 64 µg/mL; Activity [22]: 7.9%; Activity [23]: 93.6%; Activity [24]: 10.6%; Activity [25]: 26.8% |
| CCCCCCc1ccc(-n2cc(C(=O)N[C@@H](CCCN)C(=O)N[C@H](C(=O)N[C@@H](C)C(=O)N[C@H]3Cc4cn(nn4)CCO[C@@H]4C[C@@H]5OB(O[C@@H]5C4)[C@H](C)NC3=O)[C@@H](C)O)ccc2=O)cc1 | 17 | 98.8 | 32.6 | 59.3 | 15.8 | 17.3 | > 64000 | > 64 | 64 (≈ 70.9 µM) | > 64 | > 64 µg/mL | 111 | > 64 | 495 | 0.03 | 101 | > 64 | > 64 | 109 | 98.3 | MIC [21]: > 64 µg/mL; Activity [22]: 24.3%; Activity [23]: 101%; Activity [24]: 90%; Activity [25]: 95.3% |
| CCCCCCc1ccc(-c2ccc(C(=O)N3CC(CN)C[C@H]3C(=O)N[C@H](C(=O)N[C@@H](C)C(=O)N[C@@H](CC(N)=O)C(=O)N[C@@H](C)B(O)O)[C@@H](C)O)cc2)cc1 (some centres undefined) | – | – | – | – | – | – | 16000 | – | – | – | 16 µM | – | – | 6 | 2.5 | – | – | – | – | – | – |
| C[C@@H]1NC(=O)[C@@H](NC(=O)[C@H](C)NC(=O)[C@@H](NC(=O)[C@H](CCCN)NC(=O)C#Cc2ccc(-c3ccccc3)cc2)[C@@H](C)O)Cc2cn(nn2)CCO[C@@H]2C[C@@H]3OB1O[C@@H]3C2 | 6.8 | 99 | 25.8 | 30 | 13.5 | 17.8 | 28200 | > 64 | 32 (≈ 38.8 µM) | > 64 | > 64 µg/mL | 98.2 | > 64 | 227 | 0.01 | 97.1 | > 64 | > 64 | 103 | 89.3 | MIC [21]: > 64 µg/mL; Activity [22]: 22.5%; Activity [23]: 106%; Activity [24]: 58.2%; Activity [25]: 73.1% |
